The text below walks through data of ChEMBL document CHEMBL1155063 (Bioorg Med Chem, 2008).

For orientation: viability means a read-out of living cells in per cent, often relative to untreated cells. Usually cell viability stands for a read-out of living cells in per cent, often relative to untreated cells. Read a low cell viability as a greater loss of cells. As usually defined, the residual activity is the signal under treatment as a percentage of the control signal. As a reminder, the IC50 is the midpoint of a concentration-inhibition curve. High values mean a need for much substance, low ones inhibition by little substance.

Activity calls are given as the source filed them. The calls are words filed in the database; no cut-off is given here.

Series [1] can be described thus: Cytotoxicity against human TERT immortalized BJ1 cells at 1 uM after 48 hrs by MTT assay relative to control. The format is cell-based, BJ. An outline of the steps:
(§1)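 hTERT-immortalized BJ1 fibroblasts were grown in DMEM with 10% FCS, 1 mM pyruvate and 4 mM […]. Cells (about 2 × 10^3 per well) were seeded and held 24 h at 37 °C. Compounds were freshly dissolved in DMSO, diluted into medium and left on the cells 48 h. MTT was added for 4 h, then SDS/DMF lysis buffer for 16 h. Absorbance was read at 550 nm and expressed relative to untreated cells (100%).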
Background: Tetrazolium dyes change colour on reduction, which living cells bring about.

Series [2] can be described thus: Cell viability of human H1299 cells at 1 uM after 48 hrs by MTT assay relative to control. The note with it: NCI-H1299, 48 h.
Series [3] is described as follows: Cytotoxicity against human TERT immortalized BJ1 cells at 10 uM after 48 hrs by MTT assay relative to control. Type of series: cell-based, BJ. An outline of the steps: as §1
The target in series [4] is T1, Telomerase reverse transcriptase (Homo sapiens, UniProt O14746). As to the kind of experiment: Effect on human TERT expressed in BJ1 cells at 100 uM after 24 hrs by SEAP assay relative to control. The note with it: BJ.
T1 sequence (O14746 whole entry): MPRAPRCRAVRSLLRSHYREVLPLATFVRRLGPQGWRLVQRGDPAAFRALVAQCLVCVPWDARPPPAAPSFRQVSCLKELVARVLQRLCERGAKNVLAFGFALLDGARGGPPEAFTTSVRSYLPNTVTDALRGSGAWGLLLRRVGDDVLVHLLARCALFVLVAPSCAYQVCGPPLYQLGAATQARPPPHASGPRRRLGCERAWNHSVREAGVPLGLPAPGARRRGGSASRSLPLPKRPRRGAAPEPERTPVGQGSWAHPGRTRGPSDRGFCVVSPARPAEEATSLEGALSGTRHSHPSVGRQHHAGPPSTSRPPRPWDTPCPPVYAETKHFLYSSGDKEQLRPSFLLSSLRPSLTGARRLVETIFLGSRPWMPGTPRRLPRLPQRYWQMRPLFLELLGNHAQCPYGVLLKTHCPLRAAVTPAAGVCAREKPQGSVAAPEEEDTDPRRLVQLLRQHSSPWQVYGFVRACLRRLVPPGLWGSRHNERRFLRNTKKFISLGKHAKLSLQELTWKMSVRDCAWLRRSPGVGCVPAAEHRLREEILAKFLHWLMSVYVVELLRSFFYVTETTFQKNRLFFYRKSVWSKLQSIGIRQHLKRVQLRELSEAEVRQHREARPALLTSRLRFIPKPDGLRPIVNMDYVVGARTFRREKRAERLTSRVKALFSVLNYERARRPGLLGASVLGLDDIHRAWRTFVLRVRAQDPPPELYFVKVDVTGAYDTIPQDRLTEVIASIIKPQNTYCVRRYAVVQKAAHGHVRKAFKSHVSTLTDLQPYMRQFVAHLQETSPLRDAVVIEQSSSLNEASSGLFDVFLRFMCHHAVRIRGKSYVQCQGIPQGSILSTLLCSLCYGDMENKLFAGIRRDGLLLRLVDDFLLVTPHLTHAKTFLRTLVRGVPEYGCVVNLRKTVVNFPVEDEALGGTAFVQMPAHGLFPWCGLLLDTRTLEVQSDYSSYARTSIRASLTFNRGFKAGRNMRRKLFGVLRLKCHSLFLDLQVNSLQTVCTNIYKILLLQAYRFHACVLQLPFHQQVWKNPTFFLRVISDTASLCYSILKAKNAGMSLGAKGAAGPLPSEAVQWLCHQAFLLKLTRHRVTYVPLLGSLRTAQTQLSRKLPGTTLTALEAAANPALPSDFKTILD
The nature of series [5]: Cytotoxicity against human TERT immortalized BJ1 cells at 100 uM after 48 hrs by MTT assay relative to control. The format is cell-based, BJ. An outline of the steps:
as §1

Series [6] can be described thus: Cytotoxicity against human H1299 cells at 100 uM after 48 hrs by MTT assay realtive to control. Type of series: functional. The note with it: NCI-H1299, 48 h. An outline of the steps:
(§2)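 H1299 non-small-cell lung cells were kept in RPMI 1640 with 10% FBS and penicillin/streptomycin at 37 °C under 5% CO2. About 2 × 10^3 cells per well were pre-incubated for 24 h. Compound was added from freshly made DMSO solution diluted in complete medium and left for 48 h. MTT was then added for 4 h at 37 °C, followed by 20% SDS/50% DMF lysis buffer for 16 h at 37 °C, and absorbance read at 550 nm.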

Series [7] has as its target T1, Telomerase reverse transcriptase. The series can be described thus: Effect on human TERT expressed in H1299 cells at 10 uM after 24 hrs by SEAP assay relative to control.
Series [8] shares this target. As to the kind of experiment: Inhibition of telomerase in human H1299 cells at 1 to 20 uM by TRAP assay. Type of series: cell-based. An outline of the steps: (§3)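 Modified TRAP assay using 2 µg total lysate from H1299 lung cancer cells as the telomerase source. Compounds were tested at 1, 5, 10 and 20 µM. Products were resolved on 10% polyacrylamide gels and stained with SYBR Green. A Taq-polymerase internal control was included, along with positive and negative controls.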

The target is the same in series [9]. The series can be described thus: Effect on human TERT expressed in H1299 cells at 100 uM after 24 hrs by SEAP assay relative to control.
Series [10] shares this target. The series can be described thus: Effect on human TERT expressed in BJ1 cells at 10 uM after 24 hrs by SEAP assay relative to control. The note with it: BJ.
Series [11] can be described thus: Cytotoxicity against human H1299 cells at 10 uM after 48 hrs by MTT assay realtive to control. The format is functional. The note with it: NCI-H1299, 48 h. An outline of the steps:
as §2

The target of series [12] is T1, Telomerase reverse transcriptase. The series can be described thus: Effect on human TERT expressed in H1299 cells at 1 uM after 24 hrs by SEAP assay relative to control.
The target is the same in series [13]. The series can be described thus: Effect on human TERT expressed in BJ1 cells at 1 uM after 24 hrs by SEAP assay realtive to control. The note with it: BJ.
For series [14] the target is unchanged. As to the kind of experiment: Inhibition of G-quadruplex-induced human TERT in H1299 cells by TRAP assay. The format is cell-based. An outline of the steps:
as §3

Take `O=C(CCN1CCNCC1)Nc1ccc2c(c1)C(=O)c1cc(NC(=O)CCN3CCNCC3)ccc1C2=O`: the viability at 48 h, 1 µM in series [1] is 96%. Moreover, the cell viability at 1 µM in series [2] was 97%. In [3], the viability at 48 h, 10 µM came to 100%. Further, the residual activity in series [4] turned out to be 131%; in series [7], 71%; in series [9] it was 71%; in [10] it was 118%; in [12] it was 75%. The viability at 48 h, 100 µM in series [5] worked out at 88%. In [6], the viability at 100 µM was found to be 102%. For the same compound, the outcome in series [8] was Active. In addition, the viability at 10 µM in series [11] is 94%.

Regarding `CN(C)CCC(=O)Nc1ccc2c(c1)C(=O)c1cc(NC(=O)CCN(C)C)ccc1C2=O`, the viability at 48 h, 1 µM in [1] is 94%. The cell viability at 1 µM in series [2] stood at 1%. Besides, in [3], the viability at 48 h, 10 µM was determined as 30%. Besides, the residual activity in series [4] worked out at 38%; in series [7], 13%; in series [9] it was 1%; in series [10], 61%; in series [13] it was 86%; in series [12], 5%. In addition, the viability at 48 h, 100 µM in series [5] was found to be 22%. In series [6], the viability at 100 µM was found to be 1%. The result in [8] was Active. The viability at 10 µM in series [11] worked out at 53%.

In the case of `O=C(CCN1CCCCC1)Nc1ccc2c(c1)C(=O)c1cc(NC(=O)CCN3CCCCC3)ccc1C2=O`, the viability at 48 h, 1 µM in series [1] amounted to 92%. The cell viability at 1 µM in [2] stood at 87%. In series [3], the viability at 48 h, 10 µM came out at 54%. Also, the viability at 48 h, 100 µM in series [5] was 41%. Further, the viability at 100 µM in series [6] was found to be 18%. Also, the residual activity in series [7] was 33%; in series [9], 25%; in series [12], 55%. Besides, in [8], the result was Active. Further, in series [14], the IC50 amounted to 8.4 µM. In addition, in series [11], the viability at 10 µM was determined as 44%.
